pKd, pKi: −log10 of the molar value. The source made the active and inactive calls. The calls are words filed in the database; no cut-off is given here. Positions of bridges follow the written chain, without caps; N, C: chain ends. Residues, ends and D or L forms follow the SMILES beside them.
Experiments:
[1] = target: T1, Urokinase-type plasminogen activator (Mus musculus, UniProt P06869); experiment: Inhibition of mouse uPA preincubated for 15 mins followed by chromogenic substrate addition
[2] = target: T1, Urokinase-type plasminogen activator; experiment: Inhibition of mouse uPA serine protease domain preincubated for 15 mins followed by chromogenic substrate addition
[3] = target: Urokinase-type plasminogen activator (Homo sapiens, UniProt P00749); experiment: Inhibition of human uPA preincubated for 15 mins followed by chromogenic substrate addition
Plasma kallikrein [4] = target: Plasma kallikrein (Homo sapiens, UniProt P03952); experiment: Inhibition of human plasma kallikrein preincubated for 15 mins followed by chromogenic substrate addition
Plasma kallikrein [5] = target: Plasma kallikrein (Mus musculus, UniProt P26262); experiment: Inhibition of mouse plasma kallikrein preincubated for 15 mins followed by chromogenic substrate addition
[6] = target: Tissue-type plasminogen activator (Homo sapiens, UniProt P00750); experiment: Inhibition of human tissue-type plasminogen activator preincubated for 15 mins followed by chromogenic substrate addition
Chain of Tissue-type plasminogen activator (Homo sapiens, UniProt P00750) (P00750 whole entry): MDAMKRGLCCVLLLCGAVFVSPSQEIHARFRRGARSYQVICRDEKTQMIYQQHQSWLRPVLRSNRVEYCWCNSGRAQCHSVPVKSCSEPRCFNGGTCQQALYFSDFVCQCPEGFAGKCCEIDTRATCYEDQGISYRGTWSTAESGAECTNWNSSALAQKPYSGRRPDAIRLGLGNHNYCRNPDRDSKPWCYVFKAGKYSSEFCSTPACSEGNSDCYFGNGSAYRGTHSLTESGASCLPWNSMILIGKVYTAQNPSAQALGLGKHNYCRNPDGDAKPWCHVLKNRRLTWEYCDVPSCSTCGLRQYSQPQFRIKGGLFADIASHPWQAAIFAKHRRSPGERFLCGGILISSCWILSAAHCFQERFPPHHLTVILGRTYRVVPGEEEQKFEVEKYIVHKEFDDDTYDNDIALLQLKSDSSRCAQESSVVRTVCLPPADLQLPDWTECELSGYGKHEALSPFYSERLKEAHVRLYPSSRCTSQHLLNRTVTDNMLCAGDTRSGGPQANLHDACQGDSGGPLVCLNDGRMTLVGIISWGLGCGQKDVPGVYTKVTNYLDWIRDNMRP

[7] = target: Tissue-type plasminogen activator (Mus musculus, UniProt P11214); experiment: Inhibition of mouse tissue-type plasminogen activator preincubated for 15 mins followed by chromogenic substrate addition
Chain of Tissue-type plasminogen activator (Mus musculus, UniProt P11214) (P11214 whole entry): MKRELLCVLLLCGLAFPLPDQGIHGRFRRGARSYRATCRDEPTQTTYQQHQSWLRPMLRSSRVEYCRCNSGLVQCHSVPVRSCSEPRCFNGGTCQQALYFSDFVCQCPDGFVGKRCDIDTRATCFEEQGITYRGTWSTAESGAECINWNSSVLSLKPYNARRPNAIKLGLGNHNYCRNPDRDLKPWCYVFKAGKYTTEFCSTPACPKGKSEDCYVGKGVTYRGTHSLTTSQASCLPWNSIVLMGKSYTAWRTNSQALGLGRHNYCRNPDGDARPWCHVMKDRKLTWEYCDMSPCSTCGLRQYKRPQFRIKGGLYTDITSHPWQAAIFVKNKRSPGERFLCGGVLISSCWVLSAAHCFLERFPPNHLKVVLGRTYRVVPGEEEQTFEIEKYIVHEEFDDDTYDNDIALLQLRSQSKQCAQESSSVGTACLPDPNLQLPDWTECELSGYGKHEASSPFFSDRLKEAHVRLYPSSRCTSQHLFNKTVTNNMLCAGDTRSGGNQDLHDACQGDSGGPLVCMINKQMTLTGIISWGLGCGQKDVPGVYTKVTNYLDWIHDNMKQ

Plasminogen [8] = target: Plasminogen (Homo sapiens, UniProt P00747); experiment: Inhibition of human plasmin preincubated for 15 mins followed by chromogenic substrate addition
Chain of Plasminogen (Homo sapiens, UniProt P00747) (P00747 97-580 limits assumed): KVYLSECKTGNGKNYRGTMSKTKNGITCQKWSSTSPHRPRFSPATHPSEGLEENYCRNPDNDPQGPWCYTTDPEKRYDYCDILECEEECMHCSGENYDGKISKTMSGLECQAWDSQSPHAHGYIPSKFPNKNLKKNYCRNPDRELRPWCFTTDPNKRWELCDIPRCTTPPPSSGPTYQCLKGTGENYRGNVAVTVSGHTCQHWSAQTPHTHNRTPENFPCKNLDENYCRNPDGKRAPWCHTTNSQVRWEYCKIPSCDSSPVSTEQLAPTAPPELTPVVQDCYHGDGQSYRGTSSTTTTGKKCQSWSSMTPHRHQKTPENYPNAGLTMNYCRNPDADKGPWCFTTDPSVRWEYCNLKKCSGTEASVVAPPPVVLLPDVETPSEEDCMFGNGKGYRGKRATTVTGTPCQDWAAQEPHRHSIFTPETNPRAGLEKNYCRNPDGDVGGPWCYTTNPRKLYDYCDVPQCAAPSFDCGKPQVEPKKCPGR
Chain of Plasminogen (Homo sapiens, UniProt P00747) (P00747 581-810 limits assumed): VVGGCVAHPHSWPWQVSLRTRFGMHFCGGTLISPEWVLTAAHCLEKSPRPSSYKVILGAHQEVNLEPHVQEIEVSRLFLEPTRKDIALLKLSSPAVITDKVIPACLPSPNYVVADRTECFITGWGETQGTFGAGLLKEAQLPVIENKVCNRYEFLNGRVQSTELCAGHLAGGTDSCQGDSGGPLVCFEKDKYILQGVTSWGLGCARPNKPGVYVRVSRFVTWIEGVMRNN

Plasminogen [9] = target: Plasminogen (Mus musculus, UniProt P20918); experiment: Inhibition of mouse plasmin preincubated for 15 mins followed by chromogenic substrate addition
Chain of Plasminogen (Mus musculus, UniProt P20918) (P20918 98-581 limits assumed): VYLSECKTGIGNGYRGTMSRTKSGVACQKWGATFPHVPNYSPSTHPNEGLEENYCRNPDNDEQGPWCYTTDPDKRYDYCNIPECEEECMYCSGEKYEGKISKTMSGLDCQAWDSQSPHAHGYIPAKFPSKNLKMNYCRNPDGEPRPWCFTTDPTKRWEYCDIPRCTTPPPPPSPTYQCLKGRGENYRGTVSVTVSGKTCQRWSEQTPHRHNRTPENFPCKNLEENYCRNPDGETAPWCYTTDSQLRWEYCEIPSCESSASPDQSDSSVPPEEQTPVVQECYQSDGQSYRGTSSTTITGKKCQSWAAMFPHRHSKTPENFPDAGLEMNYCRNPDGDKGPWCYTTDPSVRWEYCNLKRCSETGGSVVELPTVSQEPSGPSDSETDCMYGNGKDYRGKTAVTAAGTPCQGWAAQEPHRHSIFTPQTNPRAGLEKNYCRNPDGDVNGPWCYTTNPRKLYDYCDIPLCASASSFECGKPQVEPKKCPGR
Chain of Plasminogen (Mus musculus, UniProt P20918) (P20918 582-812 limits assumed): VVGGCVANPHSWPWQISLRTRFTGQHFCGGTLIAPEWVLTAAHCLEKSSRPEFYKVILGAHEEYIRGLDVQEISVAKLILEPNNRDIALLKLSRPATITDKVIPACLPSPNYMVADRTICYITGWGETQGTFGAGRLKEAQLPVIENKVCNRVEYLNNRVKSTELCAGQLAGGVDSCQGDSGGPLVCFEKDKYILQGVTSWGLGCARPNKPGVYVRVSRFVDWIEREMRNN

Prothrombin [10] = target: Prothrombin (Homo sapiens, UniProt P00734); experiment: Inhibition of human thrombin preincubated for 15 mins followed by chromogenic substrate addition
Prothrombin [11] = target: Prothrombin (Mus musculus, UniProt P19221); experiment: Inhibition of mouse thrombin preincubated for 15 mins followed by chromogenic substrate addition
[12] = Inhibition of mouse trypsin preincubated for 15 mins followed by chromogenic substrate addition
Coagulation factor XI = Coagulation factor XI (Homo sapiens, UniProt P03951); experiment: Inhibition of human factor 11a preincubated for 15 mins followed by chromogenic substrate addition
Chain of Coagulation factor XI (P03951 19-387 limits assumed): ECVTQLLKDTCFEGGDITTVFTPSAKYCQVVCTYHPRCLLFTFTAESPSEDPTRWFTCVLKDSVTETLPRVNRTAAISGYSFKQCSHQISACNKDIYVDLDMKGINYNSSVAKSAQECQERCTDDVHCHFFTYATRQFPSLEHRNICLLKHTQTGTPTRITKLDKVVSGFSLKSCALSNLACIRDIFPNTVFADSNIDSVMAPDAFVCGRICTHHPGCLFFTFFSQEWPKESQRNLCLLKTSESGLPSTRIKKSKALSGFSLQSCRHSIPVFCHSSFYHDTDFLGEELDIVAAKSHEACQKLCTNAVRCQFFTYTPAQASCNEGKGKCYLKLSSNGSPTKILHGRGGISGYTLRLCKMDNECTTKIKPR
Chain of Coagulation factor XI (P03951 388-625 limits assumed): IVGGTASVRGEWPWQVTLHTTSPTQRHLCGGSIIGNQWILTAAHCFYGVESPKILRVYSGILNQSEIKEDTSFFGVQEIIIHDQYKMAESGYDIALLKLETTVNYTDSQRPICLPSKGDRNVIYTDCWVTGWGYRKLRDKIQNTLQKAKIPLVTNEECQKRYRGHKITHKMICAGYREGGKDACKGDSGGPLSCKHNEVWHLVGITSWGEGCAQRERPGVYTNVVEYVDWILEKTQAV

[13] = target: T2, Suppressor of tumorigenicity 14 protein (Homo sapiens, UniProt Q9Y5Y6); experiment: Inhibition of human matriptase preincubated for 15 mins followed by chromogenic substrate addition
T2 sequence (Q9Y5Y6 whole entry): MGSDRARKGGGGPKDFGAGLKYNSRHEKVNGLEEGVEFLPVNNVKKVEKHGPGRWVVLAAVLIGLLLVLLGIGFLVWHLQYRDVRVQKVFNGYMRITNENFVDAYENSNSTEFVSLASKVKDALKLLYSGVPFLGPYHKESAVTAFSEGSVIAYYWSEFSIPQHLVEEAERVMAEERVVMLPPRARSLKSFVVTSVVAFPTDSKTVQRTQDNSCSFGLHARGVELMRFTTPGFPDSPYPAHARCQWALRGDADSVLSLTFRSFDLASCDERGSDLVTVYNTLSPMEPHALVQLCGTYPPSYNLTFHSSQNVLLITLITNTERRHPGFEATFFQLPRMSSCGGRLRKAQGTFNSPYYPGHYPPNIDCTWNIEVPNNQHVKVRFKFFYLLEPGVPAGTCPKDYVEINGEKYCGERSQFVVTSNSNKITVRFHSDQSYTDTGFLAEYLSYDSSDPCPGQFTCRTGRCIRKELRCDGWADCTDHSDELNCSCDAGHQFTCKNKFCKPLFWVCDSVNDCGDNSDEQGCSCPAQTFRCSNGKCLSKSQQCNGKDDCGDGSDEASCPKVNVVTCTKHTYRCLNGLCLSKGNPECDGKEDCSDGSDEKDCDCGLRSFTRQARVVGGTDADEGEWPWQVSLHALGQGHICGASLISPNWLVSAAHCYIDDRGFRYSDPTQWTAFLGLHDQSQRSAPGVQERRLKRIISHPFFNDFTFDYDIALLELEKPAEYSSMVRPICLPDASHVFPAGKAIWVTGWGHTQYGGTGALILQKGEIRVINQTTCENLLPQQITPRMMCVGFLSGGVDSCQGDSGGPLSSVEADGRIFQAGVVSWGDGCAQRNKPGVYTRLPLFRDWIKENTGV

[14] = target: Vitamin K-dependent protein C (Homo sapiens, UniProt P04070); experiment: Inhibition of human activated protein C preincubated for 15 mins followed by chromogenic substrate addition
Chain of Vitamin K-dependent protein C (P04070 43-197 limits assumed): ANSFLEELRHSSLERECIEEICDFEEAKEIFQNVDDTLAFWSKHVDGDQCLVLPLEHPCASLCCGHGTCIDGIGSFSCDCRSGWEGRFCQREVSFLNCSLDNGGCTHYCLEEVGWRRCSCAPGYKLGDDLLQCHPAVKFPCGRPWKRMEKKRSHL
Chain of Vitamin K-dependent protein C (P04070 212-461 limits assumed): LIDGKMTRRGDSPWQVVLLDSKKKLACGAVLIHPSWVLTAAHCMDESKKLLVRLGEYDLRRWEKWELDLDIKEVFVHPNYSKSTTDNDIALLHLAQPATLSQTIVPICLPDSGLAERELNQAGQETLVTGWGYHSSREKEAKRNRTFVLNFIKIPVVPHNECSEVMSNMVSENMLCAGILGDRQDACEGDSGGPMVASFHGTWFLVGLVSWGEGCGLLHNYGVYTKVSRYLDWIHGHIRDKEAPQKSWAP

[15] = target: Urokinase-type plasminogen activator (Mus musculus) (UniProt P06869); experiment: Binding affinity to mouse uPA assessed as dissociation rate constant after 600 secs by SPR assay
Chain of Urokinase-type plasminogen activator (Mus musculus) (P06869 21-178 limits assumed): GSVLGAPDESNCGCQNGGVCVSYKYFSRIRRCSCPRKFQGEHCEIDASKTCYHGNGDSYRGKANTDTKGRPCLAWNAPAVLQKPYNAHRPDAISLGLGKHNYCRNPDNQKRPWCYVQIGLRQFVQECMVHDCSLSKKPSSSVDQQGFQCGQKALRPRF
Chain of Urokinase-type plasminogen activator (Mus musculus) (P06869 180-433 limits assumed): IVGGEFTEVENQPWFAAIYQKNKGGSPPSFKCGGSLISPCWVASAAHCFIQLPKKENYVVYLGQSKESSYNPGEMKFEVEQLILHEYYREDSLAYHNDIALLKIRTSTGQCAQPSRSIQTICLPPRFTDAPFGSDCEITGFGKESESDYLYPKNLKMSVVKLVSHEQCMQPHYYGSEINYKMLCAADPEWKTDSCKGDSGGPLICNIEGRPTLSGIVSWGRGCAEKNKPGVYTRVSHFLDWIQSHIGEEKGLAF

[16] = target: T1, Urokinase-type plasminogen activator; experiment: Binding affinity to mouse uPA by SPR assay
[17] = target: T1, Urokinase-type plasminogen activator; experiment: Binding affinity to mouse uPA expressed in HEK2936E cells by ITC assay
CT26 [18] = experiment: Cytotoxicity against mouse CT26 cells at 100 uM; format: cell-based; conditions: ct26, 100 µM
[19] = target: Urokinase-type plasminogen activator (Mus musculus) (UniProt P06869); experiment: Inhibition of the intrinsic peri-cellular uPA in mouse CT26 cells assessed as reduction in cell migration at 30 to 100 uM measured every hour by wound healing assay relative to control; format: cell-based
[20] = target: T1, Urokinase-type plasminogen activator; experiment: Inhibition of mouse uPA
[21] = target: Urokinase-type plasminogen activator (Mus musculus) (UniProt P06869); experiment: Inhibition of the intrinsic peri-cellular uPA in mouse CT26 cells assessed as reduction in cell invasion at 33 to 100 uM by Transwell invasion assay relative to control
[22] = target: Urokinase-type plasminogen activator (Mus musculus) (UniProt P06869); experiment: Inhibition of the intrinsic peri-cellular uPA in mouse CT26 cells assessed as reduction in cell invasion measured every hour by transwell assay; format: cell-based
CT26 [23] = experiment: Anti-tumor activity against […] mouse CT26 cells allografted in Balb/c mouse assessed as tumor growth inhibition at 12.3 mg/kg, ip administered daily for 15 days and measured on day 16 by […]; format: functional; conditions: read-out: TGI
How it was run: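 CT-26 cells implanted subcutaneously in right flank of Balb/c mice; once tumors reached about 150~200 mm3, daily intraperitoneal dosing with peptide or saline for 15 days. Mice sacrificed on Day 16; tumors resected and weighed; tumor growth reduction relative to saline group.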

CT26 [24] = experiment: Antimetastatic activity against mouse CT26 cells allografted in Balb/c mouse assessed as reduction genomic DNA of metastatic cells at 12.3 mg/kg, ip administered daily for 15 days by qPCR analysis; format: functional, organism-based
How it was run: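 Male Balb/c mice (~20 g, 6/group) given 10^6 GFP-CT-26 cells i.v. in 200 µl mixed with peptide or saline, then daily i.p. peptide Day 1–15; sacrificed Day 16. Lung total DNA isolated after homogenization; 200 ng per SYBR Green qPCR, quantified against standard curve of CT-26 DNA spiked into normal lung DNA (0.135%-100%).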

CT26 [25] = experiment: Antimetastatic activity against GFP-fused mouse CT26 cells allografted in Balb/c mouse assessed as reduction in relative fluorescence at 12.3 mg/kg, ip administered daily for 15 days by fluorescence-based assay; format: functional, organism-based
How it was run: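 Lung metastasis model: male Balb/c mice (~20 g, 6/group) given 10^6 GFP-CT-26 cells i.v. with peptide or saline, daily i.p. dosing Day 1–15, sacrificed Day 16. Resected lungs imaged for GFP with 488 nm excitation, emission 520; signal collected over 20×20 mm2 per lung; non-implanted normal group used for background subtraction.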

CT26 [26] = experiment: Antimetastatic activity against GFP-fused mouse CT26 cells allografted in Balb/c mouse assessed as reduction in tumor nodule numbers at 12.3 mg/kg, ip administered daily for 15 days by fluorescence-based assay; format: functional, organism-based
How it was run: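 Lung metastasis model: male Balb/c mice (~20 g, 6/group) given 10^6 GFP-CT-26 cells i.v. with peptide or saline, daily i.p. dosing Day 1–15, sacrificed Day 16. Surface tumor nodules on pleural surfaces counted per lung after soaking in formaldehyde.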

CT26 [27] = experiment: Antimetastatic activity against GFP-fused mouse CT26 cells allografted in Balb/c mouse assessed as reduction in hyperplastic weights at 12.3 mg/kg, ip administered daily for 15 days by fluorescence-based assay; format: functional, organism-based
How it was run: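 Lung metastasis model: male Balb/c mice (~20 g, 6/group) given 10^6 GFP-CT-26 cells i.v. with peptide or saline, then daily i.p. dosing Day 1–15. Lungs resected and weighed immediately at sacrifice on Day 16; hyperplastic weight = lung weight minus weight of lungs from non-implanted normal mice.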

CT26 [28] = experiment: Antimetastatic activity against mouse CT26 cells allografted in Balb/c mouse at 12.3 mg/kg, ip administered daily for 15 days by hematoxylin and eosin staining -based assay; format: functional, organism-based
How it was run: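 Lung metastasis model: male Balb/c mice given 10^6 GFP-CT-26 cells i.v., daily i.p. dosing Day 1–15, sacrificed Day 16. Formalin-fixed, paraffin-embedded lung sections stained with H&E for histology alongside normal lungs.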

[29] = Toxicity in Balb/c mouse allografted with mouse CT26 cells assessed as effect on body weight at 12.3 mg/kg, ip administered daily for 15 days; format: organism-based; conditions: in vivo, 360 h
How it was run: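 CT-26 tumour-bearing Balb/c mice dosed i.p. daily with peptide or saline; body weights recorded daily over the 15 days.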

[30] = target: Urokinase-type plasminogen activator (Mus musculus) (UniProt P06869); experiment: Inhibition of the intrinsic peri-cellular uPA in mouse CT26 cells assessed as reduction in cell invasion at 100 uM […] by transwell assay; format: cell-based
How it was run: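 CT-26 cells, 2×10^5 per Matrigel-coated Transwell top chamber in serum-free DMEM with peptide; 10% serum medium below. After 24 h, invaded underside cells stained with 0.1% crystal violet, eluted in 33% acetic acid, read at A570 and normalized to untreated (100%). Triplicates. The legend gives a 0.1–100 μM dose range, with IC50 derived from the dose-response.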

MCF7 = experiment: Anti-invasive activity in human MCF7 cells at 100 uM measured every hour by transwell assay; format: functional, cell-based
[31] = target: Urokinase-type plasminogen activator (Mus musculus) (UniProt P06869); experiment: Inhibition of the intrinsic peri-cellular uPA in mouse CT26 cells assessed as reduction in cell migration at 100 uM measured every hour by wound healing assay relative to control; format: cell-based

T1 sequence (P06869 21-178 limits assumed): as the sequence (P06869 21-178 limits assumed) above
T1 sequence (P06869 180-433 limits assumed): as the sequence (P06869 180-433 limits assumed) above

Structure (SMILES) | pKi [1] | pKi [2] | pKi [3] | pKi (Plasma kallikrein [4]) | pKi (Plasma kallikrein [5]) | pKi [6] | pKi [7] | pKi (Plasminogen [8]) | pKi (Plasminogen [9]) | pKi (Prothrombin [10]) | pKi (Prothrombin [11]) | pKi [12] | pKi (Coagulation factor XI) | pKi [13] | pKi [14] | pKd [16] | pKd [17] | Activity (CT26 [18]) | inhibition [19] | pKi [20] | further results
CC[C@H](C)[C@@H]1NC(=O)[C@H](Cc2ccc(O)cc2)NC(=O)[C@H](CCCNC(=N)N)NC(=O)[C@H](CO)NC(=O)[C@H](Cc2ccc(O)cc2)NC(=O)[C@H](C)NC(=O)[C@@H]2CCCN2C(=O)[C@@H](NC(C)=O)CSSC[C@@H](C(N)=O)NC(=O)CNC1=O (Ac-CPAYSRYIGC-NH2; disulfide 1-10) | 7.70 | 6.61 | 6.04 | < 4.60 | < 4.60 | < 4.60 | < 4.60 | < 4.60 | < 4.60 | < 4.60 | < 4.60 | 5.80 | < 4.60 | < 4.60 | < 4.60 | 7.83 | 7.38 | Non-Toxic | 30% | 7.70 | K [15]: 0.0064 s⁻¹; inhibition [21]: 70 to 80%
CC(=O)N[C@H]1CSSC[C@@H](C(N)=O)NC(=O)[C@H](CC(=O)O)NC(=O)[C@H](CC(C)C)NC(=O)[C@H](Cc2ccc(O)cc2)NC(=O)[C@H](CCCNC(=N)N)NC(=O)[C@H](CO)NC(=O)[C@H](Cc2ccc(O)cc2)NC(=O)[C@H](C)NC(=O)[C@@H]2CCCN2C1=O (Ac-CPAYSRYLDC-NH2; disulfide 1-10) | 6.26 | 5.75 | 4.82 | < 4.60 | < 4.60 | < 4.60 | < 4.60 | < 4.60 | < 4.60 | < 4.60 | < 4.60 | 5.08 | < 4.60 | < 4.60 | < 4.60 | 6.40 | 6.45 | Non-Toxic | 30% | 6.26 | inhibition [22]: Dose-dependent effect; inhibition in vivo at 12.3 mg/kg (CT26 [23]): 36.4%; Activity (CT26 [24]): inactive; Activity (CT26 [25]): inactive; Activity (CT26 [26]): inactive; Activity (CT26 [27]): inactive; Activity (CT26 [28]): Active; Activity [29]: Non-Toxic
CC[C@H](C)[C@@H]1NC(=O)[C@H](Cc2ccc(O)cc2)NC(=O)[C@H](C)NC(=O)[C@H](CO)NC(=O)[C@H](Cc2ccc(O)cc2)NC(=O)[C@H](C)NC(=O)[C@@H]2CCCN2C(=O)[C@@H](N)CSSC[C@@H](C(=O)O)NC(=O)CNC1=O (H-CPAYSAYIGC-OH; disulfide 1-10) | – | – | – | – | – | – | – | – | – | – | – | – | – | – | – | – | – | Non-Toxic | – | – | inhibition [30]: inactive; Activity (MCF7): inactive; inhibition [31]: inactive
